From ChEMBL document CHEMBL1629475, “Synthesis of new chalcone derivatives containing a rhodanine-3-acetic acid moiety with potential anti-bacterial activity” (2010)
Activity calls are given as the source filed them.

How the values were obtained:
[1] = tested on: Staphylococcus aureus; experiment: Antibacterial activity against Staphylococcus aureus RN 4220 at 64 ug/ml; assay type: functional, organism-based
[2] = tested on: Staphylococcus aureus; experiment: Antibacterial activity against Staphylococcus aureus KCTC 503 at 64 ug/ml; assay type: functional, organism-based
[3] = tested on: Staphylococcus aureus; experiment: Antibacterial activity against Staphylococcus aureus KCTC 209 at 64 ug/ml; assay type: functional, organism-based
[4] = tested on: Streptococcus mutans; experiment: Antibacterial activity against Streptococcus mutans KCTC 3065 at 64 ug/ml; assay type: functional, organism-based
[5] = tested on: Streptococcus mutans; experiment: Antibacterial activity against Streptococcus mutans KCTC 3289 at 64 ug/ml; assay type: functional, organism-based
[6] = tested on: Staphylococcus aureus; experiment: Antibacterial activity against Staphylococcus aureus RN 4220 after 20 hrs by twofold serial dilution technique; assay type: functional; details: RN 4220, 20 h
In short: (§1)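 Inoculum was 10⁵ CFU/mL. MIC was read after 20 h at 37 °C. The MRSA and QRSA strains were multidrug-resistant clinical isolates. Oxacillin and norfloxacin served as positive controls.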

[7] = tested on: Staphylococcus aureus; experiment: Antibacterial activity against Staphylococcus aureus KCTC 503 after 20 hrs by twofold serial dilution technique; assay type: functional; details: KCTC 503, 20 h; in short: as §1
[8] = tested on: Staphylococcus aureus; experiment: Antibacterial activity against Staphylococcus aureus KCTC 209 after 20 hrs by twofold serial dilution technique; assay type: functional; details: KCTC 209, 20 h; in short: as §1
[9] = tested on: Streptococcus mutans; experiment: Antibacterial activity against Streptococcus mutans KCTC 3065 after 20 hrs by twofold serial dilution technique; assay type: functional; details: KCTC 3065, 20 h
In short: (§2)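 Inoculum was 10⁵ CFU/mL, and MIC was read after incubation at 37 °C for 20 h. Oxacillin and norfloxacin were the positive controls.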

[10] = tested on: Streptococcus mutans; experiment: Antibacterial activity against Streptococcus mutans KCTC 3289 after 20 hrs by twofold serial dilution technique; assay type: functional; details: KCTC 3289, 20 h; in short: as §2
[11] = tested on: Escherichia coli; experiment: Antibacterial activity against Escherichia coli 1924 after 20 hrs by twofold serial dilution technique; assay type: functional; details: Escherichia coli, 1924, 20 h; in short: as §1
[12] = tested on: Escherichia coli; experiment: Antibacterial activity against Escherichia coli 1356 after 20 hrs by twofold serial dilution technique; assay type: functional; details: Escherichia coli, 1356, 20 h; in short: as §1
[13] = tested on: Escherichia coli; experiment: Antibacterial activity against Escherichia coli 1356 at 64 ug/ml; assay type: functional, organism-based
[14] = tested on: Escherichia coli; experiment: Antibacterial activity against Escherichia coli 1924 at 64 ug/ml; assay type: functional, organism-based

O=C(O)CN1C(=O)/C(=C\c2ccc(/C=C/C(=O)c3ccccc3Cl)cc2)SC1=S
> 64 µg/mL: MIC [6] | MIC [7] | MIC [8] | MIC [9] | MIC [10] | MIC [11] | MIC [12]
inactive: Activity [1] | Activity [2] | Activity [3] | Activity [4] | Activity [5] | Activity [13] | Activity [14]
